Source: ChEMBL document CHEMBL4339252, “Prenylated Stilbenoids Affect Inflammation by Inhibiting the NF-κB/AP-1 Signaling Pathway and Cyclooxygenases and Lipoxygenase” (J Nat Prod, 2019)
Active and inactive are the calls of the source. The calls are words filed in the database; no cut-off is given here.

How the values were obtained:
THP-1 [1] = assay: Induction of IL-1beta production in PMA-differentiated human THP1 cells at 0.1 uM pre-incubated for 1 hr before LPS-stimulation for 24 hrs by ELISA; format: cell-based; conditions: thp-1, 24 h
Procedure, shortened: (§1)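 THP-1 monocytes grown in RPMI 1640 with 10% FBS and antibiotics at 37 °C, plated at 5 × 10^5 cells/well and differentiated to macrophages with phorbol myristate acetate. Pretreated 1 h with compound in DMSO, or DMSO vehicle. Then stimulated with E. coli 0111:B4 LPS (1 μg/mL); unstimulated controls got no LPS. Medium collected after 24 h, cytokine measured by ELISA. Triplicates, three or more independent experiments, means ± SE.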

THP-1 [2] = assay: Antiinflammatory activity in PMA-differentiated human THP1 cells assessed as inhibition of TNFalpha production at 1 uM pre-incubated for 1 hr before LPS-stimulation for 24 hrs by ELISA; format: functional, cell-based; procedure, shortened: as §1
THP-1 [3] = assay: Cytotoxicity against human THP1 cells assessed as reduction in cell viability incubated for 24 hrs by WST1 dye based assay; conditions: THP-1, 24 h
Procedure, shortened: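 Undifferentiated THP-1 cells moved to serum-free medium at 5 × 10^5 cells/well. After 2 h, compounds in DMSO added at 0.125−20 μM and incubated 24 h. Viability read with WST-1 reagent. IC50 taken from four-parameter logistic fits of at least five-point curves, serial measurements in triplicate, means ± SE.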

THP-1 [4] = assay: Antiinflammatory activity in PMA-differentiated human THP1 cells assessed as inhibition of TNFalpha production at 0.1 uM pre-incubated for 1 hr before LPS-stimulation for 24 hrs by ELISA; format: functional, cell-based; procedure, shortened: as §1
Homo sapiens = organism: Homo sapiens; assay: Inhibition of LPS-stimulation dependent TLR4-induced NF-kappaB/AP-1 signaling cascade in human THP1-XBlue-MD2-CD14 cells at 1 uM pre-incubated for 1 hr before LPS-stimulation for 24 hrs by spectrophotometry
Procedure, shortened: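 THP-1-XBlue-MD2-CD14 reporter cells (5 × 10^5/well) pretreated 1 h with compound in DMSO, then stimulated with LPS (1 μg/mL) for 24 h. NF-κB/AP-1 activity read with Quanti-Blue reagent as OD at 655 nm and expressed against vehicle (100%). Five independent experiments in triplicate, means ± SE.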

THP-1 [5] = assay: Antiinflammatory activity in PMA-differentiated human THP1 cells assessed as inhibition of IL-1beta production at 1 uM pre-incubated for 1 hr before LPS-stimulation for 24 hrs by ELISA; format: functional, cell-based; procedure, shortened: as §1
[6] = Selectivity index, ratio of IC50 for inhibition of ram seminal vesicle COX1 to IC50 for inhibition of human recombinant COX2
[7] = target: T1, Prostaglandin G/H synthase 2 (Homo sapiens, UniProt P35354); assay: Inhibition of human recombinant COX2 assessed as reduction in PGE2 production using arachidonic acid substrate by ELISA
T1 sequence (P35354 whole entry): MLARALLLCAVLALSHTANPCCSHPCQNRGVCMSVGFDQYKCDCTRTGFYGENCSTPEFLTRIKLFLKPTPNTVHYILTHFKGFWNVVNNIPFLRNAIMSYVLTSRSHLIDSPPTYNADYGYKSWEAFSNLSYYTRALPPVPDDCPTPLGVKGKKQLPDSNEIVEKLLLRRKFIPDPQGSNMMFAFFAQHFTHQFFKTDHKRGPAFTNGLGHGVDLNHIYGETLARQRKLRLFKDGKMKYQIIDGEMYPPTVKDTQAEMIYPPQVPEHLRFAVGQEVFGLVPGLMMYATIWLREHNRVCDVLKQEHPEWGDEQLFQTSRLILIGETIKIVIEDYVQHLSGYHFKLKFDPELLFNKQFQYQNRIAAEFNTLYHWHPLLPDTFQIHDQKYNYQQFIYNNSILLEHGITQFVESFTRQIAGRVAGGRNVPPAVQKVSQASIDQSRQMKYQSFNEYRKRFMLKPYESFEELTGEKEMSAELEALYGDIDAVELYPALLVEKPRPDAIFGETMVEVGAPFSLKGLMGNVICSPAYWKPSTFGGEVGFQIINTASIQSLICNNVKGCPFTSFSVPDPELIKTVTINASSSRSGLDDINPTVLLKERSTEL

[8] = target: T2, Polyunsaturated fatty acid 5-lipoxygenase (Homo sapiens, UniProt P09917); assay: Inhibition of human recombinant 5-LOX assessed as reduction in leukotriene B4 synthesis using arachidonic acid substrate by ELISA
T2 sequence (P09917 whole entry): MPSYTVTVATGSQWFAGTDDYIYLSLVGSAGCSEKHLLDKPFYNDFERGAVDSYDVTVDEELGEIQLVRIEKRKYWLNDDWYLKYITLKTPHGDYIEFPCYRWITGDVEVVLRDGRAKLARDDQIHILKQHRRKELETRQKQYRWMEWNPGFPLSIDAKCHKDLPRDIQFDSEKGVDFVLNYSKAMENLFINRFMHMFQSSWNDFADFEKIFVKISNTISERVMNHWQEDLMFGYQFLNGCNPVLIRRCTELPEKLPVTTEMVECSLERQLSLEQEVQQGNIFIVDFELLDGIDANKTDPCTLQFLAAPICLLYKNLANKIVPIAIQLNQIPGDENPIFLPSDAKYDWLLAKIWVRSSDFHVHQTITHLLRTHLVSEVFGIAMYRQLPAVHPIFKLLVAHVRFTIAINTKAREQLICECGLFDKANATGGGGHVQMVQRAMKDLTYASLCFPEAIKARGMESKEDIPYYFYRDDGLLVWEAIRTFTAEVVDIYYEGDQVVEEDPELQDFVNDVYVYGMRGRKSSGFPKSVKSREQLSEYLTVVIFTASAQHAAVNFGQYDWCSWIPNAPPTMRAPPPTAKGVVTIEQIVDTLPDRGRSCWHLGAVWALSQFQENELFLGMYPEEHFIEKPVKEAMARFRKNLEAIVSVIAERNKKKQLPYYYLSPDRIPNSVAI

[9] = target: T3, Prostaglandin G/H synthase 1 (Ovis aries, UniProt P05979); assay: Inhibition of ram seminal vesicle COX1 assessed as reduction in PGE2 production using arachidonic acid substrate by ELISA
T3 sequence (P05979 whole entry): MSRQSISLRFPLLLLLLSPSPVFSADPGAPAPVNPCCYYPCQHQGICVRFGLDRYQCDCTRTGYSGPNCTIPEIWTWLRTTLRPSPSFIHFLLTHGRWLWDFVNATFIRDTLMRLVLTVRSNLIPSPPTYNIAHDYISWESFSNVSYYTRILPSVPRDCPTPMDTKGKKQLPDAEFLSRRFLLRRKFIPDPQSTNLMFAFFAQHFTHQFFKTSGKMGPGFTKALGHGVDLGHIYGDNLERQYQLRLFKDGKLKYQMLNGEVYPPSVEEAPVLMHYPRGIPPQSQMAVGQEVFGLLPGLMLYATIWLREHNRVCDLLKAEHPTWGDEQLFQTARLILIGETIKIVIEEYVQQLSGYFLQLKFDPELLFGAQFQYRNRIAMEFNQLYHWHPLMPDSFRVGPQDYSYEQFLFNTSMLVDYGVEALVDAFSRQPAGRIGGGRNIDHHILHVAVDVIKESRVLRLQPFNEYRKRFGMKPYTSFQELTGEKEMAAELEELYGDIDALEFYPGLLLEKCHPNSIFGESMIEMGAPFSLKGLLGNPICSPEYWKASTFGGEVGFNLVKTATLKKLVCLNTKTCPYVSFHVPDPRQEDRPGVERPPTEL

THP-1 [10] = assay: Induction of IL-1beta production in PMA-differentiated human THP1 cells at 1 uM pre-incubated for 1 hr before LPS-stimulation for 24 hrs by ELISA; format: cell-based; conditions: thp-1, 24 h; procedure, shortened: as §1
THP-1 [11] = assay: Induction of TNFalpha production in PMA-differentiated human THP1 cells at 1 uM pre-incubated for 1 hr before LPS-stimulation for 24 hrs by ELISA; format: cell-based; conditions: thp-1, 24 h; procedure, shortened: as §1
[12] = target: MAP kinase p38 (Homo sapiens) (UniProt O15264+Q15759+Q16539+P53778); assay: Inhibition of p38 phosphorylation in LPS-stimulated human THP1-XBlue-MD2-CD14 cells at 1 uM pre-incubated for 1 hr before LPS-stimulation for 30 mins by Western blot analysis
Procedure, shortened: (§2)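 THP-1-XBlue-MD2-CD14 cells pretreated with compound (1 μM), then LPS (1 μg/mL) added 1 h later. Lysates taken 30 min after LPS. 9 μg protein run on 12% PAGE, blotted to PVDF, blocked in 5% BSA. Probed for IκB-α, total and phospho p38, ERK1/2 and JNK, with β-actin as reference. ECL chemiluminescence; three independent experiments.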

[13] = target: Mitogen-activated protein kinase; ERK1/ERK2 (Homo sapiens) (UniProt P27361+P28482); assay: Inhibition of ERK1/2 phosphorylation in LPS-stimulated human THP1-XBlue-MD2-CD14 cells at 1 uM pre-incubated for 1 hr before LPS-stimulation for 30 mins by Western blot analysis; procedure, shortened: as §2
[14] = target: T4, NF-kappa-B inhibitor alpha (Homo sapiens) (UniProt P25963); assay: Inhibition of IkappaBalpha degradation in LPS-stimulated human THP1-XBlue-MD2-CD14 cells at 1 uM pre-incubated for 1 hr before LPS-stimulation for 30 mins by Western blot analysis; procedure, shortened: as §2
T4 sequence (whole entry): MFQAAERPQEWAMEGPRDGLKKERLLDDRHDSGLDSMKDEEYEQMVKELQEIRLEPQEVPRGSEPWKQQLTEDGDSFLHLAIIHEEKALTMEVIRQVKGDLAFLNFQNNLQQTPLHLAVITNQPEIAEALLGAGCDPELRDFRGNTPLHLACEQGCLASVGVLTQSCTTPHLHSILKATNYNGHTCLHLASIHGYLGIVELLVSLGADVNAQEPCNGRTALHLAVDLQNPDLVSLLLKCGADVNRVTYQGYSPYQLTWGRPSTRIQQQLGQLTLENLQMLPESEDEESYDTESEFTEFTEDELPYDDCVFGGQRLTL

[15] = target: c-Jun N-terminal kinase, JNK (Homo sapiens) (UniProt P45983+P53779+P45984); assay: Inhibition of JNK phosphorylation in LPS-stimulated human THP1-XBlue-MD2-CD14 cells at 1 uM pre-incubated for 1 hr before LPS-stimulation for 30 mins by Western blot analysis; procedure, shortened: as §2

Chain of Mitogen-activated protein kinase; ERK1/ERK2 (Homo sapiens) (P27361 whole entry, looked up): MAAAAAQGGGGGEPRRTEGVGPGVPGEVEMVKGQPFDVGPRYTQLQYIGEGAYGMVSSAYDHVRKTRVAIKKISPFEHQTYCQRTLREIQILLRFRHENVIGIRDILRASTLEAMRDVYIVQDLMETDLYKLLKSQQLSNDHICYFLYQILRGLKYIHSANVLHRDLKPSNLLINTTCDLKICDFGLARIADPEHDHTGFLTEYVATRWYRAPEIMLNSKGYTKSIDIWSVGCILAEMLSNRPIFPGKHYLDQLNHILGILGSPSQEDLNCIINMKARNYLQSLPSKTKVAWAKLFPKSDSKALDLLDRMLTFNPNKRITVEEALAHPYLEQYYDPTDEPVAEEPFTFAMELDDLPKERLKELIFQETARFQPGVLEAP
Chain of Mitogen-activated protein kinase; ERK1/ERK2 (Homo sapiens) (P28482 whole entry, looked up): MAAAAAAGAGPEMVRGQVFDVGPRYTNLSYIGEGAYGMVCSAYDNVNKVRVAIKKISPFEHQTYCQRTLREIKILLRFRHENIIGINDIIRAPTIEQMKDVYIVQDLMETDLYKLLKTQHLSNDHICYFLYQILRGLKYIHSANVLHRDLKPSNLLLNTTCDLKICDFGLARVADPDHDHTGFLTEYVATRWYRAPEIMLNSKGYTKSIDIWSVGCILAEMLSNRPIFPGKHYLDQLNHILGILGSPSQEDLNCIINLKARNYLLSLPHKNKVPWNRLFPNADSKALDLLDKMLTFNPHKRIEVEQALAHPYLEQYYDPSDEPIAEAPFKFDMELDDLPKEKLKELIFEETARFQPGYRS

SMILES	inhibition (THP-1 [2])	IC50 (THP-1 [3]) [µM]	inhibition (Homo sapiens)	inhibition (THP-1 [5])	Ratio IC50 [6]	IC50 [7] [µM]	IC50 ([8]; read-out: IC50) [µM]	IC50 [9] [µM]	other results
COc1ccc(/C=C/c2c(CC=C(C)C)c(O)cc3c2CC(O)C(C)(C)O3)cc1 (stereo not given)	inactive	1.8	–	–	–	–	–	–	Activity (THP-1 [1]): Toxic; inhibition (THP-1 [4]): Active
C=CC(C)(C)c1cc(/C=C/c2cc(OC)cc(OC)c2)ccc1OC	Active	> 10	Active	inactive	–	–	–	–	–
CC(C)=CCc1c(O)cc2c(c1/C=C\c1ccc(O)cc1)CCC(C)(C)O2	Active	4.9	–	–	–	–	–	–	–
CC(C)=CCc1c(O)cc(O)c(CC=C(C)C)c1/C=C/c1ccc(O)cc1	Active	12.8	Active	Active	0.07	5.7	0.9	0.4	–
CC(C)=CCc1c(O)cc(/C=C/c2ccc(O)cc2O)cc1O	inactive	> 10	–	–	–	–	–	–	Activity (THP-1 [10]): Toxic; Activity (THP-1 [11]): Toxic
COc1ccc(/C=C/c2c(CC=C(C)C)c(O)cc(O)c2CC=C(C)C)cc1	Active	2.7	Active	–	0.17	4.7	1.1	0.8	–
COc1cc(/C=C\c2ccc(OC)c(CC=C(C)C)c2)cc(OC)c1	Active	> 10	Active	Active	–	–	–	–	–
COc1ccc(/C=C/c2c(CC=C(C)C)c(O)cc(O)c2CC=C(C)C)cc1O	Active	3.9	–	–	0.06	14.7	0.9	0.9	–
COc1cc(/C=C/c2ccc(OC)c(CC=C(C)C)c2)cc(OC)c1	Active	> 10	–	Active	–	–	–	–	–
CC1(C)C=Cc2c(O)cc(/C=C/c3ccc(O)cc3)cc2O1 [ARAHYPIN-5]	Active	> 10	Active	inactive	–	> 20	2.4	13.3	inhibition [12]: inactive; inhibition [13]: inactive; inhibition [14]: Active; inhibition [15]: inactive
COc1ccc(/C=C/c2c(CC=C(C)C)c(O)cc3c2CCC(C)(C)O3)cc1O	Active	3.3	–	–	0.36	35.5	–	12.6	IC50 [8]: Not Active
C[C@]12C=CC(=O)C=C1CC[C@@H]1[C@@H]2C(=O)C[C@@]2(C)[C@H]1CC[C@]2(O)C(=O)CO	–	–	Active	–	–	–	–	–	–
